Article PMC3873039 (Anti-Cancer Agents in Medicinal Chemistry, 2013)
Read-outs that look alike come from different tables or passages of the source.

Assays:
[1] = tested on: myeloid cell lines; assay: CellTiter-Glo assay, summary over myeloid lines; format: cell-based; settings: Homo sapiens, 24 h, read-out: IC50 (range in myeloid cell lines)
Method in brief: (§1)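 Cells plated at 2.5 x 10^3 per well in complete RPMI 1640 (10% FBS, 37 °C, 5% CO2). Test compounds dissolved in ethanol and dosed at 2–500 µM for 24 h; vehicle control was 0.1% (v/v) ethanol. Viability was read as ATP luminescence, normalised to vehicle (100%). IC50 was taken from linear regression of each curve. Triplicates, three independent experiments.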

[2] = tested on: K562; assay: Cell cycle analysis, propidium iodide flow cytometry; format: cell-based, human; settings: K562, IC50 dose, 24 h
Method in brief: (§2)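 Seeded at 0.5 x 10^6 cells per well in 12-well plates and treated 24 h at the IC50 concentration of each test compound from CellTiter-Glo. Cells were pelleted (400 g, 5 min), PBS-washed and fixed in 80% ethanol overnight at -20 °C. Staining used 50 µg/mL PI plus RNase overnight at 4 °C.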

[3] = tested on: MOLT-3; assay: CellTiter-Glo luminescent cell viability assay; format: cell-based, human; settings: MOLT-3, 24 h, doses 0, 2, 10, 50, 250, 500 µM, p<0.05
Method in brief: (§3)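 Cells grown in RPMI 1640 with 10% FBS, 1.5 mM L-glutamine and penicillin/streptomycin at 37 °C, 5% CO2. Seeded at 2.5 x 10³ cells/well and exposed 24 h to ethanol-dissolved test compound (0, 2, 10, 50, 250, 500 µM) with 0.1% ethanol vehicle. ATP luminescence normalized to vehicle (100%). IC50 taken from linear regression. Lowest significant dose set by one-way ANOVA/Tukey, p<0.05. Triplicates, three independent experiments.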

[4] = tested on: all leukemia cell lines; assay: CellTiter-Glo assay, summary over the leukemia panel; format: cell-based, human; settings: Homo sapiens, 24 h, read-out: IC50 values (range over leukemia cell lines)
Method in brief: as §1

[5] = tested on: CCRF-CEM; assay: NucView caspase 3 activity assay by flow cytometry; format: cell-based, human; settings: 24 h; for EC50: Homo sapiens, read-out: AP50 (50% induction of apoptosis), Caspase 3 activity assay (C3); for The lowest dose of polyphenols at which there was a significant induction of apoptosis compared to the vehicle control: caspase 3 activity, p<0.05
Method in brief: (§4)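 Seeded at 0.5 x 10⁶ cells/well and treated 24 h, with series of 0–50 or 0–250 µM depending on compound. Normalized to vehicle (0% apoptosis). Mean ± STD, three independent experiments in triplicate. One-way ANOVA/Tukey, p<0.05. AP50 = concentration giving 50% apoptotic cells.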

[6] = tested on: lymphoid cell lines; assay: Apoptosis; format: cell-based; settings: Homo sapiens
[7] = tested on: THP-1; assay: Hoechst 33342 nuclear morphological analysis of apoptosis; format: cell-based; settings: Homo sapiens, THP-1, 24 h, read-out: AP50 (50% induction of apoptosis), Hoechst 33342 staining (Hoe)
Method in brief: (§5)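 Seeded at 0.5 x 10⁶ cells/well in 12-well plates and treated 24 h. Cells were pelleted (400 g, 5 min, 4 °C), washed in PBS, fixed in 4% paraformaldehyde, cytospun, air-dried, then stained with 10 μg/ml Hoechst 33342 for 10 min in the dark. Fluorescence microscopy: 200 cells counted, scored by condensed/intense nuclei, shrinkage, blebbing and apoptotic bodies. % apoptotic nuclei calculated. AP50 = concentration giving 50% apoptotic cells.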

[8] = tested on: MOLT-3; assay: as above; format: cell-based; settings: Homo sapiens, MOLT-3, 24 h, read-out: AP50 (50% induction of apoptosis), Hoechst 33342 staining (Hoe)
Method in brief: as §5

[9] = tested on: K562; assay: as above; format: cell-based; settings: Homo sapiens, K562, 24 h, read-out: AP50 (50% induction of apoptosis), Hoechst 33342 staining (Hoe)
Method in brief: as §5

[10] = tested on: human cervical cancer cells (HeLa); settings: cited from earlier work
[11] = tested on: lymphoid cell lines; assay: CellTiter-Glo assay, summary over lymphoid lines; format: cell-based; settings: Homo sapiens, 24 h, read-out: IC50 (range in lymphoid cell lines)
Method in brief: as §1

[12] = tested on: myeloid cell lines; assay: Apoptosis; format: cell-based; settings: Homo sapiens, 24 h, read-out: AP50 values (range in myeloid cell lines)
[13] = tested on: all leukemia cell lines; assay: Apoptosis; format: cell-based, human; settings: Homo sapiens, 24 h, read-out: AP50 values (range over leukemia cell lines)
[14] = tested on: THP-1; assay: NucView caspase 3 activity assay by flow cytometry; format: cell-based, human; settings: for EC50: Homo sapiens, THP-1, 24 h, read-out: AP50 (50% induction of apoptosis), Caspase 3 activity assay (C3); for The lowest dose of polyphenols at which there was a significant induction of apoptosis compared to the vehicle control: THP-1, caspase 3 activity, 24 h, p<0.05
Method in brief: as §4

[15] = tested on: THP-1; assay: CellTiter-Glo luminescent cell viability assay; format: cell-based, human; settings: THP-1, 24 h, doses 0, 2, 10, 50, 250, 500 µM, p<0.05
Method in brief: as §3

[16] = tested on: MOLT-3; assay: NucView caspase 3 activity assay by flow cytometry; format: cell-based, human; settings: for EC50: Homo sapiens, MOLT-3, 24 h, read-out: AP50 (50% induction of apoptosis), Caspase 3 activity assay (C3); for The lowest dose of polyphenols at which there was a significant induction of apoptosis compared to the vehicle control: MOLT-3, caspase 3 activity, 24 h, p<0.05
Method in brief: as §4

[17] = tested on: CCRF-CEM; assay: Cell cycle analysis, propidium iodide flow cytometry; format: cell-based, human; settings: IC50 dose, 24 h, vehicle control G0/G1 = 41.9%
Method in brief: as §2

[18] = tested on: non-tumor cord blood (CD34+) cells; assay: CellTiter-Glo luminescent cell viability assay; format: cell-based; settings: 24 h; for IC50: read-out: IC50 (50% inhibition of cellular proliferation), CD34+ non-tumour control cells, 24 h treatment; for The lowest dose of polyphenols at which there was a significant inhibition of cell proliferation compared to the vehicle control: CD34+ non-tumour control cells, doses 0, 2, 10, 50, 250, 500 µM, p<0.05
Method in brief: as §3

[19] = tested on: colorectal cancer cells (SW480, HT-29 and Caco-2); settings: SW480, HT-29 and Caco-2, 24 h treatments; cited from earlier work
[20] = tested on: KG1a; assay: NucView caspase 3 activity assay by flow cytometry; format: cell-based, human; settings: 24 h; for EC50: Homo sapiens, KG-1a, read-out: AP50 (50% induction of apoptosis), Caspase 3 activity assay (C3); for The lowest dose of polyphenols at which there was a significant induction of apoptosis compared to the vehicle control: KG1a, caspase 3 activity, p<0.05
Method in brief: as §4

[21] = tested on: lung (A549) and leukemia (HL-60) cell lines; settings: 24 h; cited from earlier work
[22] = tested on: lung cancer cell lines (A549 and CH27); settings: 24 h; cited from earlier work

Row | IC50 [4] | EC50 [5] | EC50 [7] | EC50 [8] | EC50 [9] | EC50 [14] | EC50 [16] | EC50 [20] | Structure (SMILES) | The lowest dose of polyphenols at which there was a significant inhibition of cell proliferation compared to the vehicle control [3] | The lowest dose of polyphenols at which there was a significant induction of apoptosis compared to the vehicle control [5] | The lowest dose of polyphenols at which there was a significant induction of apoptosis compared to the vehicle control [14] | The lowest dose of polyphenols at which there was a significant inhibition of cell proliferation compared to the vehicle control [15] | The lowest dose of polyphenols at which there was a significant induction of apoptosis compared to the vehicle control [16] | Percentage of cells in G0/G1 phase of cell cycle (significant accumulation) [17] | IC50 [18] | The lowest dose of polyphenols at which there was a significant inhibition of cell proliferation compared to the vehicle control [18] | The lowest dose of polyphenols at which there was a significant induction of apoptosis compared to the vehicle control [20] | further results
1 | 100 to 500 µM | 50 µM | 220 µM | 125 µM | 190 µM | 110 µM | 50 µM | 89 µM | O=c1cc(-c2ccc(O)cc2)oc2cc(O)cc(O)c12 [Apigenin] | 50 µM | 10 µM | 10 µM | 10 µM | 50 µM | G0/G1 =52.2% | > 500 µM | 500 µM | 10 µM | IC50 [1]: 100 to 500 µM; Percentage of cells in S phase of cell cycle (significant accumulation) ([2]; vehicle control S = 32.06%): S =50.2%; EC50 ([6]; 24 h, read-out: AP50 values (range in lymphoid cell lines)): 35 to 130 µM; IC50 [10]: 36 µM; IC50 [11]: 140 to 195 µM; EC50 [12]: 84 to 235 µM; EC50 [13]: 35 to 150 µM; IC50 [19]: 70 µM
2 | 109 to 500 µM | > 500 µM | > 500 µM | 400 µM | 460 µM | > 500 µM | 350 µM | > 500 µM | C(=C\c1ccccc1)/c1ccccc1 [Trans-Stilbene, Trans-stilbene] | 50 µM | 50 µM | 250 µM | 250 µM | 50 µM | G0/G1 =49.1% | 500 µM | 250 µM | 50 µM | Percentage of cells in G2/M phase of cell cycle (significant accumulation) ([2]; vehicle control G2/M = 13.6%): G2/M =24.5%; EC50 ([6]; read-out: AP50 values in three lymphoid cell lines): 40 to 460 µM; IC50 [21]: 6.25 µM; IC50 [22]: 25 to 98 µM
